Measurements: ChEMBL document CHEMBL1125652, “Kynurenic acid derivatives. Structure-activity relationships for excitatory amino acid antagonism and identification of potent and selective antagonists at the glycine site on the N-methyl-D-aspartate receptor” (J Med Chem, 1991)
Calls of active or inactive are those of the source. The calls are words filed in the database; no cut-off is given here.

What was measured:
[1] = biological target: T1, Glutamate NMDA receptor (Rattus norvegicus) (UniProt P35439+Q00959+Q00960+Q00961+Q62645+Q8VHN2+Q9R1M7); assay: Apparent dissociation constant of [3H]glycine from N-methyl-D-aspartate glutamate receptor in rat cortical slice preparation expressed as log values.
Method in brief: (§1)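 Rat cortical slice preparation; test compound antagonism of depolarizations evoked by agonists N-methyl-D-aspartic acid, quisqualic acid or kainic acid, expressed as apparent Kb.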

[2] = biological target: Glutamate NMDA receptor; assay: Inhibition of [3H]glycine binding to glycine site of N-methyl-D-aspartate glutamate receptor in rat cortical membranes; type: cell membranes, Membrane
[3] = biological target: T2, Glutamate receptor ionotropic, AMPA (Rattus norvegicus) (UniProt P19491+P19492+P19493+P19490); assay: Apparent dissociation constant of [3H]AMPA from Quisqualate receptor was determined in rat cortical slice preparation at 100 uM; Inactive; method in brief: as §1
[4] = biological target: T1, Glutamate NMDA receptor (Rattus norvegicus); assay: Apparent dissociation constant of [3H]-glycine from N-methyl-D-aspartate glutamate receptor in rat cortical slice preparation at 100 uM; Inactive; method in brief: as §1
[5] = biological target: T3, Glutamate receptor ionotropic, kainate (Rattus norvegicus) (UniProt P22756+Q01812+P42260+P42264+Q63273); assay: Apparent dissociation constant of [3H]kainate from ionotropic glutamate receptor kainate of rat cortical slice at 100 uM; Inactive; type: protein-complex assay; method in brief: as §1
[6] = biological target: T3, Glutamate receptor ionotropic, kainate (Rattus norvegicus); assay: Apparent dissociation constant of [3H]kainate from Ionotropic glutamate receptor ionotropic kainate was determined in rat cortical slice preparation; method in brief: as §1
[7] = biological target: T2, Glutamate receptor ionotropic, AMPA (Rattus norvegicus); assay: Apparent dissociation constant of [3H]AMPA from quisqualate receptor of rat cortical slices; type: protein-complex assay; method in brief: as §1
[8] = biological target: Glutamate receptor ionotropic, kainate; assay: Inhibition of [3H]-kainic acid binding to kainate receptor of rat cortical membrane
[9] = biological target: Glutamate NMDA receptor; assay: Inhibition of [3H]-glutamate binding to N-methyl-D-aspartate glutamate receptor of rat cortical membranes; type: cell membranes, Membrane
[10] = biological target: Glutamate receptor ionotropic, AMPA (Rattus norvegicus, UniProt P19490+P19491+P19492+P19493); assay: Inhibition of [3H]-AMPA binding to AMPA receptor of rat cortical membrane
[11] = biological target: Glutamate NMDA receptor; assay: Inhibition of [3H]glycine binding to N-methyl-D-aspartate glutamate receptor of rat cortical membranes; type: cell membranes, Membrane
Method in brief: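 [3H]Glycine radioligand binding to rat cortical membranes. IC50 is the concentration inhibiting 50% of specific binding, taken from at least two experiments and given as the mean of two to four determinations (geometric mean).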

[12] = biological target: T3, Glutamate receptor ionotropic, kainate (Rattus norvegicus); assay: Apparent dissociation constant for [3H]kainate from Ionotropic glutamate receptor kainate of rat cortical slices; type: protein-complex assay
Method in brief: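 Functional antagonism of kainate-induced depolarizations in rat cortical slices. Apparent Kb was obtained from dose ratios, with a dose ratio under 2 at a stated concentration reported as ">". Kb values are means of at least three experiments.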

[13] = biological target: T1, Glutamate NMDA receptor (Rattus norvegicus); assay: Apparent dissociation constant of [3H]glycine from N-methyl-D-aspartate glutamate receptor of rat cortical slices; type: protein-complex assay
Method in brief: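 Antagonism of NMDA-induced depolarizations in a rat cortical slice preparation, where endogenous glycine is present at supersaturating levels. Apparent Kb was obtained from dose ratios, with a dose ratio under 2 at a stated concentration reported as ">". Kb values are means of at least three experiments.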

[14] = biological target: T1, Glutamate NMDA receptor (Rattus norvegicus); assay: Apparent dissociation constant of [3H]-glycine from N-methyl-D-aspartate glutamate receptor in rat cortical slice at 30 uM; Inactive; method in brief: as §1
[15] = biological target: T2, Glutamate receptor ionotropic, AMPA (Rattus norvegicus); assay: Apparent dissociation constant of [3H]-AMPA from Quisqualate receptor of rat cortical slice at 30 uM; Inactive; type: protein-complex assay; method in brief: as §1

-Log 1/Kb [1]	IC50 [2] [µM]	Kb [6] [µM]	also measured	Structure (SMILES)
3.52	–	–	–	O=C(O)c1cc(O)c2ccc(C(F)(F)F)cc2n1
–	> 100	–	–	CCCc1ccc2c(O)cc(C(=O)O)nc2c1
3.58	> 100	–	–	C=Cc1ccc2c(O)cc(C(=O)O)nc2c1
–	> 100	–	–	O=C(O)c1cc(O)c2c([N+](=O)[O-])cc([N+](=O)[O-])cc2n1
–	> 100	–	Kb [3]: inactive; Kb [4]: inactive; Kb [5]: inactive	O=C(O)c1cc(O)c2cccc(Cl)c2n1
–	> 100	–	–	Cc1cc2c(cc1C)n(C)c(=O)c(=O)n2C
6	0.27	–	–	Cc1cc(I)c2c(O)cc(C(=O)O)nc2c1
–	–	43	Kb [7]: 56 µM	CSc1ccc2nc(C(=O)O)cc(O)c2c1
5.75	0.066	–	–	CCc1cc(Br)cc2nc(C(=O)O)cc(O)c12
–	8.3	4.6	–	O=[N+]([O-])c1ccc2nc(O)c(O)nc2c1
5.12	0.63	–	–	O=C(O)c1cc(O)c2c(I)cccc2n1
5.8	0.086	–	–	O=C(O)c1cc(O)c2c(Br)cc(Br)cc2n1
–	3.4	22	–	Oc1nc2cc(Cl)cc(Cl)c2nc1O
–	–	55	Kb [7]: 48 µM	O=C(O)c1cc(O)c2cc(F)ccc2n1
3.4	–	–	–	CCCc1cccc2nc(C(=O)O)cc(O)c12
5	0.65	–	–	O=C(O)c1cc(O)c2c(Cl)cc(I)cc2n1
–	> 100	–	–	COc1nc2cc(C)c(C)cc2nc1OC
5.15	0.56	50	IC50 [8]: > 1000 µM; IC50 [9]: 169 µM; IC50 [10]: 153 µM	O=C(O)c1cc(O)c2ccc(Cl)cc2n1 [7-CHLOROKYNURENIC ACID]
4.46	–	–	–	O=C(O)c1cc(O)c2c(C(F)(F)F)cccc2n1
–	–	> 100	Kb [7]: > 100 µM; Kb [4]: inactive	O=C(O)c1cc(O)c2cc(C(F)(F)F)ccc2n1
5.26	4.8	–	–	CCc1cccc2nc(C(=O)O)cc(O)c12
–	–	32	Kb [7]: 87 µM; Kb [4]: inactive	COc1ccc2nc(C(=O)O)cc(O)c2c1
4.7	–	–	–	O=C(O)c1cc(O)c2c(Br)cccc2n1
5.05	1.2	–	–	Cc1cc(I)cc2nc(C(=O)O)cc(O)c12

-Log 1/Kb [1]	IC50 [2] [µM]	Kb [6] [µM]	also measured	Structure (SMILES)
3.82	> 100	–	–	CCc1ccc2c(O)cc(C(=O)O)nc2c1
4.33	3.6	–	–	O=C(O)c1cc(O)c2ccc(I)cc2n1
–	> 100	–	–	CC(C)c1ccc2c(O)cc(C(=O)O)nc2c1
–	–	> 100	Kb [7]: > 100 µM; Kb [4]: inactive	CCc1ccc2nc(C(=O)O)cc(O)c2c1
4.42	4.9	–	–	CCc1cc(Cl)c2c(O)cc(C(=O)O)nc2c1
5.1	0.85	–	–	O=C(O)c1cc(O)c2ccc(Br)cc2n1
–	6.8	–	Kb [3]: inactive	O=C(O)C(=O)Nc1cc(Cl)cc(Cl)c1
2.67	–	–	–	CSc1ccc2c(O)cc(C(=O)O)nc2c1
–	2.3	–	–	Cc1cc2[nH]c(=O)c(=O)[nH]c2cc1C
–	–	26	–	Oc1nc2ccc(Cl)cc2nc1O
5.58	1.1	–	–	Cc1cc(Br)cc2nc(C(=O)O)cc(O)c12
4.47	1.8	–	–	Cc1ccc2c(O)cc(C(=O)O)nc2c1
6.4	0.032	–	–	O=C(O)c1cc(O)c2c(I)cc(Cl)cc2n1
–	> 100	–	–	COc1ccc2c(O)cc(C(=O)O)nc2c1
4.11	–	–	–	O=C(O)c1cc(O)c2ccc([N+](=O)[O-])cc2n1
–	8.4	–	–	O=c1[nH]c2ccc(Cl)cc2[nH]c1=O
3.31	> 100	–	–	CCCCc1cccc2nc(C(=O)O)cc(O)c12
–	–	–	IC50 [11]: 4.5 µM	O=c1[nH]c2cc([N+](=O)[O-])c([N+](=O)[O-])cc2[nH]c1=O [DNQX]
–	> 100	–	–	CCCCc1ccc2c(O)cc(C(=O)O)nc2c1
–	–	–	Kb [12]: 1.29 µM; Kb [13]: 5.3 µM	O=[N+]([O-])c1cc2nc(O)c(O)nc2cc1[N+](=O)[O-]
6	0.26	–	–	CCc1cc(Cl)cc2nc(C(=O)O)cc(O)c12
–	> 100	–	–	C=Cc1cccc2nc(C(=O)O)cc(O)c12
–	> 100	86	Kb [14]: inactive; Kb [15]: inactive	COc1nc2cc(C)c(C)cc2nc1O
–	–	30	Kb [7]: 28 µM	O=C(O)c1cc(O)c2cc(Br)ccc2n1

-Log 1/Kb [1]	IC50 [2] [µM]	Kb [6] [µM]	also measured	Structure (SMILES)
–	> 100	19	IC50 [8]: > 300 µM; IC50 [9]: > 300 µM; IC50 [10]: 41 µM	O=C(O)c1cc(O)c2cc(Cl)ccc2n1
5.68	0.82	–	–	Cc1cc(Br)c2c(O)cc(C(=O)O)nc2c1
–	–	89	IC50 [8]: > 1000 µM; IC50 [10]: 101 µM	O=C(O)c1cc(=O)c2ccccc2[nH]1 [TRANSTORINE]
–	6.6	47	–	Cc1cc2[nH]c(=O)c(=O)n(C)c2cc1C
–	3.1	9	–	Oc1nc2cc(Cl)c(Cl)cc2nc1O [2,3-DIHYDROXY-6,7-DICHLOROQUINOXALINE]
–	100	–	Kb [3]: inactive; Kb [4]: inactive; Kb [5]: inactive	COc1cc(C(=O)O)nc2cc(Cl)cc(Cl)c12
–	–	49	Kb [7]: 52 µM; Kb [4]: inactive	O=C(O)c1cc(O)c2cc([N+](=O)[O-])ccc2n1
4.39	–	–	–	O=C(O)c1cc(O)c2c(F)cccc2n1
–	56.3	> 100	–	Oc1nc2cccc(Cl)c2nc1O
–	49	–	Kb [3]: inactive	O=C(O)CNc1cc(Cl)cc(Cl)c1
4.68	2.1	–	–	Cc1cccc2nc(C(=O)O)cc(O)c12
–	> 100	–	Kb [3]: inactive; Kb [4]: inactive; Kb [5]: inactive	Cn1c(C(=O)O)cc(=O)c2c(Cl)cc(Cl)cc21
–	–	27	–	Cc1cc2nc(O)c(O)nc2cc1C
–	> 100	–	–	O=C(O)c1cc(O)c2c(C(F)(F)F)cc(C(F)(F)F)cc2n1
–	0.2	> 30	IC50 [8]: > 300 µM; IC50 [9]: > 100 µM	O=C(O)c1cc(O)c2c(Cl)cc(Cl)cc2n1
4.5	–	–	–	O=C(O)c1cc(O)c2ccc(F)cc2n1
–	5.6	–	–	O=C(O)c1nc2cc(Cl)ccc2[nH]1
–	2.4	14	–	O=C(O)c1cc(O)c2c(Cl)c(Cl)c(Cl)cc2n1
–	38.6	> 100	–	Oc1nc2ccccc2nc1O
4.72	3.2	–	–	CCc1cc(Br)c2c(O)cc(C(=O)O)nc2c1
–	–	59	Kb [7]: 66 µM; Kb [4]: inactive	Cc1ccc2nc(C(=O)O)cc(O)c2c1
4.43	5.2	> 100	–	O=C(O)c1cc(O)c2c(Cl)cccc2n1
–	–	37	Kb [7]: 56 µM	O=C(O)c1cc(O)c2cc(I)ccc2n1
5.16	0.54	–	–	Cc1cc(C)c2c(O)cc(C(=O)O)nc2c1
